The record followed here is PubChem BioAssay AID651944 (The Scripps Research Institute Molecular Screening Center, 2012).

Activity calls are given as the source filed them.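 How the source made its calls: active means IC50 at or below 10 µM; inactive means IC50 above 10 µM.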

This experiment relates to E. coli V66 + mutant T4 phage, OD growth. Kind of experiment: growth suppression of RecBCD+ V66 E. coli with mutant T4, dose response, counter-screen for AddAB inhibitor project, absorbance, round 2 (AID 651944). The method, boiled down:
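Material: E. coli V66 (recBCD+) plus mutant T4 phage; Incubation: 60 min compound pretreatment, 18 h infection, both 37 °C; Compound dosing: 10 doses, 1:3 steps, from 118.6 µM; Read-out: IC50 from four-parameter curve fit; Detection: optical density at 600 nm as bacterial growth measure; Medium: cation-adjusted Mueller Hinton broth with 0.1% glycerol.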
(A counterscreen serves to expose hits that act by an unwanted route or on another target.)
Broadly, the IC50 is the point on the concentration scale where inhibition reaches its midpoint. In the case of `CCn1cc(C(=O)O)c(=O)c2cnc(N3CCN(C(=S)NC(=O)c4cccc(C)c4)CC3)nc21`, the IC50 was > 39.5 µM (inactive).
Regarding `CCn1cc(C(=O)O)c(=O)c2cnc(N3CCN(C(=S)Nc4ccccc4OC)CC3)nc21`, the IC50 was > 119 µM (inactive).
As to `CCn1cc(C(=O)O)c(=O)c2cnc(N3CCN(C(=S)Nc4ccccc4F)CC3)nc21`, the IC50 was > 119 µM (inactive).
Then `CCn1cc(C(=O)O)c(=O)c2cnc(N3CCN(C(=S)Nc4ccc(Cl)cc4)CC3)nc21`, with 80.9 µM (inactive).
Take `CCn1cc(C(=O)O)c(=O)c2cnc(N3CCN(C(=S)Nc4cccc(C(F)(F)F)c4)CC3)nc21`: the IC50 was 77.8 µM (inactive).
On to `CCn1cc(C(=O)O)c(=O)c2cnc(N3CCN(C(=S)NCc4ccccc4)CC3)nc21`, for which the IC50 is > 119 µM (inactive).
